CAL PDZ FP-1: blocks peptide binding to human CAL PDZ domain; Q9HD26; inhibition, % at 20 µM; purified CAL PDZ, TMR-peptide fluorescence polarization, 1 h; 330,000 tested, 0.02% active;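 active = highest replicate inhibition of at least 40%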;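 also: plate controls were DMSO neutral control wells for no effect and unlabeled competitor peptide control wells for full effect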
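Assay system – tagged CAL PDZ protein CerCALP, purified · Timing – 1 h at RT · Compound – single point, 20 µM · Measured by – fluorescence polarization from S- and P-plane intensities, G-factor corrected · Evaluation – inhibition from polarization loss · Probe or stimulus – TMR reporter peptide T*-PRC34 · Buffer or medium – pH 7.4 phosphate-saline buffer, reducing agent, detergent, IgG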
DYRK1A inh: blocks rat Dyrk1A kinase activity. inhibition, % at 12.5 µM. AID 504441. 310,000 tested, 0.43% active. ADP-Glo luminescence, NFATc1 peptide. Q63470; in the data active = inhibition above about 50%;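 also: plate controls were vehicle with enzyme for no effect and no enzyme for full effect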
CAL PDZ FP-2: inhibitors of human CAL PDZ peptide binding; Q9HD26; purified CAL PDZ, TMR-peptide fluorescence polarization, 1 h; inhibition, % at 24.9 µM; 300,000 tested, 0.92% active;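 active = mean inhibition of at least 30% with at least half of replicates also reaching 30%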;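 also: 0% = DMSO neutral control and 100% = excess unlabeled competitor peptide PRC23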
ARNT TACC3 PPI: ARNT/TACC3 interaction disruption; AlphaScreen His-ARNT PAS-B/GST-TACC3 binding, luminescence; TACC3 fragment carries E629A point mutation; Q9Y6A5; 390,000 tested, 0.66% active; inhibition, % at 9.99 µM;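 active = mean inhibition of replicates at least 50% and at least half of replicates each reaching 50%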;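 also: 0% = complete ARNT plus TACC3 wells and 100% = ARNT alone without TACC3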
Numbers without * were called inactive; · = not tested or not shown; + = active, no number. Sampled rows, rich in hits. Any-hit rate of the full collection: about 1.4%.

SMILES	CAL PDZ FP-1	DYRK1A inh	CAL PDZ FP-2	ARNT TACC3 PPI
O=C(Nc1ccc(CSc2ccccc2)cc1)c1ccco1	-3.6	-3.8	63.3*	-7.3
O=C(O)/C=C/c1ccc(S(=O)(=O)Nc2ccccc2C(=O)Nc2ccc(F)cc2)cc1	0.4	-7.4	-4.4	46.8*
CN1CCN(Cc2cc(Cl)c3cccnc3c2OC(=O)c2cccs2)CC1	-1.9	·	-0.8	·
COc1ccccc1-n1cc(-c2ccc([N+](=O)[O-])cc2)[nH]c1=S	0.8	·	62.7*	-8.5
O=c1[nH]c(/C=C2\C=Nc3ccccc32)c(O)n1Cc1ccccc1F	-0.5	0.9	3.2	-2.4
O=C(CN1CCCC1)N/N=C/c1c(O)ccc2ccccc12	2.1	14.3	-1.2	58.9*
C[C@@H]1CCCCO[C@@H](CN(C)S(=O)(=O)c2cn(C)cn2)[C@H](C)CN([C@H](C)CO)C(=O)c2cc(NC(=O)CCC(F)(F)F)ccc2O1	·	·	·	-8.3
CCn1c(=O)cc(SCC(=O)NCCCN2CCN(c3ccc(F)cc3)CC2)c2ccccc21	-2.7	5.0	·	-3.9
Cc1noc(C)c1NC(=O)N(C)C[C@@H]1Oc2ccc(NC(=O)Nc3ccc(F)cc3)cc2CC(=O)N([C@H](C)CO)C[C@@H]1C	·	·	·	4.2
Cc1ccccc1NC(=O)CSc1n[nH]c(-c2ccccn2)n1	-2.7	-3.5	-3.2	64.4*
CN1CCN(c2ccc(Cl)cc2NC(=O)c2cc(=O)[nH]c3ccccc23)CC1	-1.4	6.5	·	1.3
C[C@H]1CN([C@@H](C)CO)C(=O)c2cc(-c3ccc(F)cc3)cnc2O[C@@H]1CN(C)C(=O)NC1CCCC1	·	·	·	-10.4
C[C@@H]1CCCCO[C@H](CN(C)S(=O)(=O)c2cccs2)[C@H](C)CN([C@@H](C)CO)C(=O)c2cc(NC(=O)Cc3ccccc3)ccc2O1	·	·	·	3.4
CN(C1=C(N2CCOCC2)C(=O)c2ccccc2C1=O)c1ccccc1	0.5	12.0	0.2	60.5*
O=C(NCc1ccc(F)cc1)[C@H]1[C@H](CO)[C@H]2Cn3c(cccc3=O)[C@@H]1N2C(=O)Cc1ccccn1	·	·	·	-7.9
CC1CCN(CCCn2c(=S)[nH]c3c(sc4ccccc43)c2=O)CC1	12.5	7.5	50.5*	0.9
C[C@H](CO)N1C[C@H](C)[C@H](CN(C)C(=O)Nc2ccc3c(c2)OCO3)Oc2ccc(NC(=O)CCN3CCOCC3)cc2CC1=O	·	·	·	18.6
C[C@@H]1CN([C@H](C)CO)S(=O)(=O)c2ccc(C#C[C@@H](C)O)cc2O[C@@H]1CN(C)Cc1ccccc1	·	·	·	-4.6
C=CCN1C=C2C(=O)C(C)(OC(=O)CCC(=O)OC)C(=O)C=C2C=C1C1CC1 (configuration not stated)	-0.1	3.5	-1.4	2.7
O=C(CSc1ccc(-c2ccccn2)nn1)c1ccc([N+](=O)[O-])cc1	-2.8	-0.8	-2.8	51.6*
COCC(=O)N1C[C@H]2[C@@H](c3ccccc31)[C@@H](CO)N2C(=O)Nc1ccccc1Cl	·	·	·	-3.1
Cc1onc(-c2ccccc2)c1C(=O)NC(=S)NNC(=O)c1ccc(O)cc1O	-1.2	2.7	-4.8	95.4*
C[C@H]1CN([C@@H](C)CO)C(=O)c2cccc(NC(=O)C3CCCCC3)c2O[C@H]1CN(C)S(=O)(=O)c1ccc(F)cc1	·	·	·	1.4
Cc1onc(-c2ccccc2)c1C(=O)NC(=S)NNC(=O)c1ccc(O)cc1	0.2	2.4	0.2	21.3
COc1ccc(N2C(=O)CCC(C(=O)N3CCCCC3)C2c2ccc(F)cc2)cc1 (configuration not stated)	-0.5	1.0	59.2*	-3.8
SMILES	CAL PDZ FP-1	DYRK1A inh	CAL PDZ FP-2	ARNT TACC3 PPI
CC(=O)N(c1ccc(C)cc1)S(=O)(=O)c1ccc(Cl)cc1	-0.9	-0.7	45.9*	-2.6
CCCN1C[C@H](C)[C@@H](OC)CN(C)C(=O)c2cc(NC(=O)c3cnccn3)ccc2OC[C@@H]1C	·	·	·	-3.8
O=C(C1CC1)N1CC[C@H]2[C@H](CO)Nc3ccc(-c4cccc(F)c4)cc3[C@H]21	·	·	·	10.5
C[C@H](CO)N1C[C@H](C)[C@@H](CN(C)S(=O)(=O)c2ccccc2)OCCCC[C@H](C)Oc2ccc(NS(=O)(=O)c3ccc(Cl)cc3)cc2C1=O	·	·	·	-2.9
Fc1ccc(CN2CCN(C(=S)NCCc3ccccc3)CC2)c(Cl)c1	-0.2	-1.4	34.5*	-9.3
C[C@@H]1CN([C@H](C)CO)C(=O)Cc2cc(NC(=O)CCC(F)(F)F)ccc2O[C@@H]1CN(C)Cc1ccc(C(=O)Nc2ccccc2N)cc1	·	·	·	3.4
Cc1ccc(-c2nn(C)c(=O)c3ccccc23)cc1CN1CCCCC1	-0.6	·	47.3*	9.2
O=C(CSc1nnc(-c2ccc(O)cc2)o1)Nc1ccccc1	-1.9	1.7	61.8*	·
CCN(CC)C(=O)CN1C(=O)/C(=C/c2ccccc2)SC1=S	0.6	-8.4	43.7*	-3.2
C[C@@H]1CN([C@H](C)CO)C(=O)c2cc(C#Cc3cccc(F)c3)cnc2O[C@@H]1CN(C)Cc1ccccn1	·	·	·	-7.3
CS(=O)(=O)c1ccc2nc(NC(=O)C3CCCO3)sc2c1 (configuration not stated)	-0.1	·	-1.7	-2.7
CCc1nc(Nc2ccncc2)c2oc3ccccc3c2n1	-1.6	13.4	·	10.7
C=C(C)CSc1nnc([C@@H]2CCCN2)o1	-0.4	·	41.6*	1.0
C[C@H](CO)N1C[C@H](C)[C@@H](CN(C)C(=O)c2ccc(F)cc2)Oc2ncc(-c3ccncc3)cc2C1=O	·	·	·	-1.9
Cc1ccc(NC(=O)c2c(-c3ccccc3)noc2C)nc1	-0.6	·	+	-10.7
CN(CCOc1ccccc1)C(=O)c1ccc2c(c1)OCO2	-0.1	-4.8	62.0*	0.6
Cc1noc(C)c1S(=O)(=O)Nc1ccc2c(c1)CC(=O)N([C@@H](C)CO)C[C@H](C)[C@H](CN(C)C(=O)Nc1ccc(F)cc1)O2	·	·	·	-4.2
COc1ccc(NC(=O)N[C@H]2CC[C@H](CCn3cc(-c4ccccc4)nn3)O[C@H]2CO)cc1	·	·	·	-10.7
C[C@@H]1CCCCO[C@@H](CN(C)C(=O)c2ccccc2)[C@H](C)CN([C@@H](C)CO)C(=O)c2cc(NC(=O)NC3CCCCC3)ccc2O1	·	·	·	-3.9
CCC(C)[C@H](NC(=O)N1CCC(C)CC1)C(=O)OC (some centres not stated)	-0.4	4.8	52.5*	-7.0
Cc1ccnc2nc(C(=O)NCc3ccccc3)nn12	8.0	-0.9	197.2*	-6.4
O=C(NCCOc1ccccc1)c1ccc2c(c1)OCO2	-2.0	-2.7	-4.7	-2.3
CN(C)S(=O)(=O)c1ccc(C(=O)N2CCN(S(=O)(=O)c3ccc4c(c3)OCCO4)CC2)cc1	-2.1	0.2	0.4	-0.2
O=C(C[C@H]1C[C@H]2c3cc(NC(=O)NC4CCCCC4)ccc3O[C@H]2[C@@H](CO)O1)NCc1ccccc1	·	·	·	-13.1
CN(Cc1cnccn1)Cc1nc(Cc2ccccc2F)no1	-0.2	-3.5	56.4*	-5.2
COc1ccc(CNC(=O)C2CCN(S(=O)(=O)c3cccc4nsnc34)CC2)cc1	-0.8	-1.4	37.0*	-6.6
CCCNC(=O)C[C@H]1C[C@H]2c3cc(NC(=O)Nc4ccccc4)ccc3O[C@H]2[C@H](CO)O1	·	·	·	-9.7
